# Screens (PubChem)
# miR-122 sensor: blocks miR-122 activity in Huh7 sensor cells | activation (reporter increase), % at 12.5 µM | 340,000 compounds, 0.3% hits | Huh7 miR-122 Renilla luciferase sensor, 48 h; neutral wells = 0, positive control = 100;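 active = mean replicate activation score at least 90 and every replicate individually at or above 90; inconclusive = only one of the two criteria met; inactive = neither criterion met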;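 note: higher luciferase means less miR-122 activity so hits act as miR-122 inhibitors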
# DENV2 CPE: inhibitors of DENV2 cytopathic effect | DENV2-infected cells, cytopathic effect rescue, plate reader | CPE inhibition, % at 9.99 µM | 350,000 compounds, 1.7% hits; in the data active = CPE inhibition above about 20%, passing the limit was not always enough; inconclusive = no clear call, values can overlap the other calls; tested in BHK-21 cells;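 note: 0% = median of neutral control wells and 100% = median of positive control wells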
# Ecoli rRNA inh: selective bacterial rRNA inhibition in E. coli; AID 720706; 350,000 compounds, 1.6% hits; GFP signal change (wild-type ribosome), % (concentration not given with the values); E. coli WT GFP vs humanized-ribosome RFP mutants, fluorescence, 24 h; hits give low values; DMSO median 0, no signal -100;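 active = significant combined selectivity score with lowered wild-type GFP, culture density cut under 30%, mutant RFP and density less affected; inactive = any of these conditions unmet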
# E-sel inducer: E-selectin induction on HUVECs; HUVEC E-selectin immunofluorescence imaging; normalized: neutral wells 0, TNF-alpha wells 100; activation, % at 7.58 µM; 260,000 compounds, 0.37% hits; AID 686992;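 active = mean E-selectin-positive cell signal at least 10% of the positive control, reached in at least 60% of replicates, without over 20% cell loss; inconclusive = no rule given, readout overlaps actives, possibly toxicity-flagged; inactive = the rest, including those meeting only one limit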
# Target sequence (P16581 whole entry, looked up): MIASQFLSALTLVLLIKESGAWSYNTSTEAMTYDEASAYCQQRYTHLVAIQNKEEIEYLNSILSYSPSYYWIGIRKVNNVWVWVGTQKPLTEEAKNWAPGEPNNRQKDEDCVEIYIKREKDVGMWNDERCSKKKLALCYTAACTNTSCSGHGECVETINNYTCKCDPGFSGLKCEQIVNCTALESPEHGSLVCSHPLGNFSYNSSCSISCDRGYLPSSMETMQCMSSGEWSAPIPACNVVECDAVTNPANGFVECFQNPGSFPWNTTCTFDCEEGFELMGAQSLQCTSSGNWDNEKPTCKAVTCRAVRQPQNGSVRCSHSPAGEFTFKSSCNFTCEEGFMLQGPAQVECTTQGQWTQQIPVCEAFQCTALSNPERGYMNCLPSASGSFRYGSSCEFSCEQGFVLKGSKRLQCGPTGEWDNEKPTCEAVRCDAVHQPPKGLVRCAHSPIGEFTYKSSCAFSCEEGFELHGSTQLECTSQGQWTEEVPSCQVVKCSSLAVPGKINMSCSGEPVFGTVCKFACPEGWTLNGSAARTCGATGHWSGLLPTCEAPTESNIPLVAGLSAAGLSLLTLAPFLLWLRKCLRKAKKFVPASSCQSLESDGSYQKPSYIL
#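 Material: HUVEC primary endothelial cells; Amount: 3,000 cells per well; Dosing: single concentration; Medium: EGM-2 growth medium on 0.1% gelatin-coated wells; Read-out basis: percent E-selectin-positive cells; Signal: immunofluorescence imaging; Control set: TNF-alpha, DMSO.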
# Cneo AK release: Cryptococcus neoformans lysis via adenylate kinase release | C. neoformans lysis, adenylate kinase release luminescence, 4 h; normalised: neutral wells 0, clomiphene wells 100 | lysis activity, % at 15 µM | 360,000 compounds, 0.2% hits | AID 651654;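 active = mean lysis activity across replicates of at least 80%, whatever share of replicates individually reach that level; inactive = mean lysis activity below 80%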
#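 Assay system: Cryptococcus neoformans yeast cells / Dosing: single-point compound dose / Timing: 4 h at 37 °C static, read 1 h later / Measured by: luminescence of released adenylate kinase using an AK detection reagent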
# * hit, by the source's call; ? = inconclusive; . = not tested or not shown; [ ] = another dose, or the depositor's remark. An excerpt weighted towards active compounds, which were near 3.1% of everything screened.
SMILES,miR-122 sensor,DENV2 CPE,Ecoli rRNA inh,E-sel inducer,Cneo AK release
O=S(=O)(c1ccccc1F)N1CC[C@@H]2[C@H]1c1cc(-c3ccccc3F)ccc1N[C@@H]2CO,22.3[16.7 µM],40.1*,-4.4,1.0,52.1
COc1ccc(NC(=O)N(C)C[C@@H]2OCCCC[C@@H](C)Oc3ccc(NS(=O)(=O)c4ccc(Cl)cc4)cc3C(=O)N([C@@H](C)CO)C[C@@H]2C)cc1,10.0[16.7 µM],?,-0.1,0.9,12.5
CNC[C@@H]1OCCCC[C@H](C)Oc2ccc(NC(=O)NC(C)C)cc2C(=O)N([C@H](C)CO)C[C@H]1C,-2.0[16.7 µM],-1.8,9.9,0.1,116.8*
O=C(C[C@@H]1C=C[C@@H](NC(=O)c2ccc(F)cc2)[C@H](CO)O1)NCCc1ccncc1,.,4.6,2.5,-0.2,-1.3
N#C[C@H]1[C@@H](c2ccccc2-c2cccc(F)c2)[C@H](CO)N1C(=O)C1CCCC1,.,-6.3,-2.4,0.0,.
Cc1ccc(S(=O)(=O)Nc2ccc(O)c3ccccc23)c(C)c1,9.3,6.5,6.2,.,-1.7
O=C(COc1cc2oc(=O)c3c(c2cc1Cl)CCC3)NCCCn1ccnc1,.,0.0,-16.9*,.,9.4
O=C(C[C@H]1CC[C@H]2[C@@H](COC[C@H](O)CN2Cc2cccc(-c3ccncc3)c2)O1)N1CCCCC1,-2.2[16.7 µM],-4.3,-1.9,-0.1,0.6
O=C(Cc1ccc(Br)cc1)OCC(=O)c1ccc[nH]1,-5.1,8.0,-23.2*,-0.1,2.8
O=C(C[C@H]1CC[C@H]2[C@@H](COC[C@@H](O)CN2S(=O)(=O)c2ccc(Oc3ccccc3)cc2)O1)NC1CCC1,12.7[16.7 µM],0.5,0.7,0.1,85.7*
Cc1cc(Cl)nc(-n2nc(C)cc2C)n1,1.6,-1.3,-32.4*,1.0,-0.5
COc1cccc(NC(=O)CN(C)C(=O)CCCc2nc3ccccc3s2)c1,-11.2,24.7*,0.2,.,0.4
C[C@H]1CN([C@@H](C)CO)C(=O)c2cccc(NC(=O)Nc3ccc4c(c3)OCO4)c2O[C@@H]1CN(C)Cc1ccc(Cl)c(Cl)c1,.,1.4,-9.9,-0.1,.
C[C@H](CO)N1C[C@H](C)[C@@H](CN(C)S(C)(=O)=O)Oc2ccc(NC(=O)Cc3ccccc3)cc2CC1=O,0.4[16.7 µM],23.1*,1.6,3.4,6.9
CCCn1c(SCC(=O)Nc2ccccc2N2CCCCC2)nc2c1c(=O)n(C)c(=O)n2C,.,-1.6,-29.1*,.,-0.4
CCC(=O)Nc1nnc(/C=C/c2ccc(OC)cc2)s1,.,57.7*,-4.2,.,.
C[C@@H]1CCCCO[C@@H](CN(C)S(=O)(=O)c2cn(C)cn2)[C@H](C)CN([C@H](C)CO)C(=O)c2cc(NC(=O)Nc3ccc(C(F)(F)F)cc3)ccc2O1,-3.1[16.7 µM],15.5,-5.9,0.5,2.6
COc1ccc(C(=O)/C=C/c2ccc(N(C)C)cc2)c(OC)c1,212.5*,1.9,6.1,.,-2.0
COc1ccccc1-c1nnc(NC(=O)CSc2nncn2C)s1,.,-5.6,-3.0,36.7*,.
CO[C@@H]1CN(C)C(=O)c2ccc(NS(=O)(=O)c3ccc(C)cc3)cc2OC[C@@H](C)N(C(=O)NC(C)C)C[C@H]1C,-33.5[16.7 µM],.,-1.9,0.0,.
CCN1CCN(CCc2nc3cc(NC(=O)COc4ccc(Cl)cc4)ccc3n2C)CC1,2.7,25.3*,-12.2,0.5,0.7
CCN=C1NC(c2ccccc2C(F)(F)F)C(C(=O)OC)=C(C)N1C (stereo not drawn),.,20.9*,21.9,-0.1,.
C/C=C\C(=O)Nc1cccc(C2=NOC3(C2)C[C@@H](C(N)=O)N(C(=O)c2ccc(OC)cc2)C3)c1 (stereo partly drawn),.,22.1*,16.5,-0.2,.
O=C(CN1CCOCC1)N1CC[C@@H]2[C@H]1c1cc(-c3ccccc3F)ccc1N[C@@H]2CO,-5.4[16.7 µM],-2.7,1.9,1.0,-3.3
CCOc1ccccc1N(CC(=O)Nc1cccnc1)S(=O)(=O)c1ccc(C)cc1,128.4*,5.1,-18.0,3.1,.
S=C(NCc1ccco1)N/N=C/c1ccc(Cl)cc1,.,-0.6,-38.7*,-1.5,.
CC(=O)N(C)C[C@H]1Oc2ncc(C#Cc3cccc(F)c3)cc2C(=O)N([C@@H](C)CO)C[C@H]1C,-1.6[16.7 µM],13.8,-0.2,-0.4,-1.0
